Experiments:
MT4 = assay: Cytotoxicity against human MT4 cells assessed as reduction in cell viability incubated for 2 days by CytoTox-Glo cytotoxicity assay; format: cell-based; conditions: mt4, 48 h, time 2 day
Outline: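 Mock-infected MT-4 cells cultured 2 days with a range of compound concentrations. Viability measured by CytoTox-Glo, following the kit protocol, as percent viable cells. CC50 is the concentration giving a 50% reduction in cell viability.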

[1] = test system: Human immunodeficiency virus 1; assay: Antiviral activity against HIV-1 NL4-3 infected in human MT4 cells assessed as reduction in p24 gag protein incubated for 4 days by ELISA; format: functional, organism-based; conditions: Human immunodeficiency virus 1, NL4-3, MT4, 96 h
Outline: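 MT-4 cells infected with HIV-1 NL4-3 at MOI 0.01, serial compound concentrations, in 96-well format. Supernatant p24 antigen measured by capture ELISA on day 4 post-infection. IC50 is the concentration that inhibits NL4-3 replication by 50%. Bevirimat run in parallel as the reference.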

Row | Compound | CC50 (MT4) | IC50 ([1]; read-out: IC50) | IC50 ([1]; read-out: pIC50 (converted))
1 | C=C(C)[C@@H]1CC[C@]2(C(=O)NCCCNC(=O)/C=C/c3ccc4c(c3)OCO4)CC[C@]3(C)[C@H](CC[C@@H]4[C@@]5(C)CC[C@H](OC(=O)CC(C)(C)C(=O)O)C(C)(C)[C@@H]5CC[C@]43C)[C@@H]12 | > 2000 nM | 17 nM | 17 nM
2 | C=C(C)[C@@H]1CC[C@]2(C(=O)N3CCN(C(=O)CCc4ccc5c(c4)OCO5)CC3)CC[C@]3(C)[C@H](CC[C@@H]4[C@@]5(C)CC[C@H](OC(=O)CC(C)(C)C(=O)O)C(C)(C)[C@@H]5CC[C@]43C)[C@@H]12 | > 2000 nM | 22 nM | 21.9 nM
3 | C=C(C)[C@@H]1CC[C@]2(C(=O)OCCCNc3nccs3)CC[C@]3(C)[C@H](CC[C@@H]4[C@@]5(C)CC[C@H](OC(=O)CC(C)(C)C(=O)O)C(C)(C)[C@@H]5CC[C@]43C)[C@@H]12 | > 2000 nM | 39 nM | 38.9 nM
4 | C=C(C)[C@@H]1CC[C@]2(C(=O)N3CCN(C(=O)/C=C/c4csc5ccccc45)CC3)CC[C@]3(C)[C@H](CC[C@@H]4[C@@]5(C)CC[C@H](OC(=O)CC(C)(C)C(=O)O)C(C)(C)[C@@H]5CC[C@]43C)[C@@H]12 | > 2000 nM | 180 nM | 182 nM
5 | C=C(C)[C@@H]1CC[C@]2(C(=O)N3CCN(C(=O)/C(C)=C/c4ccc5c(c4)OCO5)CC3)CC[C@]3(C)[C@H](CC[C@@H]4[C@@]5(C)CC[C@H](OC(=O)CC(C)(C)C(=O)O)C(C)(C)[C@@H]5CC[C@]43C)[C@@H]12 | > 2000 nM | 57 nM | 57.5 nM
6 | C=C(C)[C@@H]1CC[C@]2(C(=O)N3CCN(C(=O)/C=C/c4ccc5c(c4)CCO5)CC3)CC[C@]3(C)[C@H](CC[C@@H]4[C@@]5(C)CC[C@H](OC(=O)CC(C)(C)C(=O)O)C(C)(C)[C@@H]5CC[C@]43C)[C@@H]12 | > 2000 nM | 67 nM | 67.6 nM
7 | C=C(C)[C@@H]1CC[C@]2(C(=O)N3CCN(CCCCC(=O)N4CCN(c5cc(NCc6ccccc6)ncn5)CC4)CC3)CC[C@]3(C)[C@H](CC[C@@H]4[C@@]5(C)CC[C@H](OC(=O)CC(C)(C)C(=O)O)C(C)(C)[C@@H]5CC[C@]43C)[C@@H]12 | > 2000 nM | 12 nM | –
8 | C=C(C)[C@@H]1CC[C@]2(C(=O)N3CCN(C(=O)/C=C/c4ccc(O)c(OCc5cccc(Cl)c5)c4)CC3)CC[C@]3(C)[C@H](CC[C@@H]4[C@@]5(C)CC[C@H](OC(=O)CC(C)(C)C(=O)O)C(C)(C)[C@@H]5CC[C@]43C)[C@@H]12 | > 2000 nM | 190 nM | –
9 | C=C(C)[C@@H]1CC[C@]2(C(=O)N3CCN(C(=O)/C=C/c4ccc(OCOC)c(OCc5cccc(Cl)c5)c4)CC3)CC[C@]3(C)[C@H](CC[C@@H]4[C@@]5(C)CC[C@H](OC(=O)CC(C)(C)C(=O)O)C(C)(C)[C@@H]5CC[C@]43C)[C@@H]12 | > 2000 nM | 460 nM | –
10 | C=C(C)[C@@H]1CC[C@]2(C(=O)N3CCN(C(=O)/C=C/c4ccc5c(c4)OCCO5)CC3)CC[C@]3(C)[C@H](CC[C@@H]4[C@@]5(C)CC[C@H](OC(=O)CC(C)(C)C(=O)O)C(C)(C)[C@@H]5CC[C@]43C)[C@@H]12 | > 2000 nM | 50 nM | 50.1 nM
11 | C=C(C)[C@@H]1CC[C@]2(C(=O)OCCCOC(=O)/C=C/c3ccc(OC)cc3)CC[C@]3(C)[C@H](CC[C@@H]4[C@@]5(C)CC[C@H](OC(=O)CC(C)(C)C(=O)O)C(C)(C)[C@@H]5CC[C@]43C)[C@@H]12 | > 2000 nM | 850 nM | 851 nM
12 | C=C(C)[C@@H]1CC[C@]2(C(=O)N3CCN(C(=O)c4cc5cc(OC)ccc5[nH]4)CC3)CC[C@]3(C)[C@H](CC[C@@H]4[C@@]5(C)CC[C@H](OC(=O)CC(C)(C)C(=O)O)C(C)(C)[C@@H]5CC[C@]43C)[C@@H]12 | > 2000 nM | 53 nM | 52.5 nM
13 | C=C(C)[C@@H]1CC[C@]2(C(=O)N3CCN(C(=O)/C=C/c4cccs4)CC3)CC[C@]3(C)[C@H](CC[C@@H]4[C@@]5(C)CC[C@H](OC(=O)CC(C)(C)C(=O)O)C(C)(C)[C@@H]5CC[C@]43C)[C@@H]12 | > 2000 nM | 32 nM | 32.4 nM
14 | C=C(C)[C@@H]1CC[C@]2(C(=O)N3CCN(C(=O)/C=C/c4ccc(OCc5cccc([N+](=O)[O-])c5)c(OC)c4)CC3)CC[C@]3(C)[C@H](CC[C@@H]4[C@@]5(C)CC[C@H](OC(=O)CC(C)(C)C(=O)O)C(C)(C)[C@@H]5CC[C@]43C)[C@@H]12 | > 2000 nM | 750 nM | 759 nM
15 | C=C(C)[C@@H]1CC[C@]2(C(=O)N3CCN(C(=O)/C=C/c4ccc5occc5c4)CC3)CC[C@]3(C)[C@H](CC[C@@H]4[C@@]5(C)CC[C@H](OC(=O)CC(C)(C)C(=O)O)C(C)(C)[C@@H]5CC[C@]43C)[C@@H]12 | > 2000 nM | 150 nM | 151 nM
16 | C=C(C)[C@@H]1CC[C@]2(C(=O)N3CCN(C(=O)/C=C/c4ccc5c(c4)OC(F)(F)O5)CC3)CC[C@]3(C)[C@H](CC[C@@H]4[C@@]5(C)CC[C@H](OC(=O)CC(C)(C)C(=O)O)C(C)(C)[C@@H]5CC[C@]43C)[C@@H]12 | > 2000 nM | 590 nM | 589 nM
17 | C=C(C)[C@@H]1CC[C@]2(C(=O)N3CCN(C(=O)/C=C/c4ccc5[nH]ccc5c4)CC3)CC[C@]3(C)[C@H](CC[C@@H]4[C@@]5(C)CC[C@H](OC(=O)CC(C)(C)C(=O)O)C(C)(C)[C@@H]5CC[C@]43C)[C@@H]12 | > 2000 nM | 50 nM | 50.1 nM
18 | C=C(C)[C@@H]1CC[C@]2(C(=O)N3CCN(C(=O)CCC(=O)Nc4nccs4)CC3)CC[C@]3(C)[C@H](CC[C@@H]4[C@@]5(C)CC[C@H](OC(=O)CC(C)(C)C(=O)O)C(C)(C)[C@@H]5CC[C@]43C)[C@@H]12 | > 2000 nM | 40 nM | 39.8 nM
19 | C=C(C)[C@@H]1CC[C@]2(C(=O)OCCCN3CCN(c4cc(NCc5ccccc5)ncn4)CC3)CC[C@]3(C)[C@H](CC[C@@H]4[C@@]5(C)CC[C@H](OC(=O)CC(C)(C)C(=O)O)C(C)(C)[C@@H]5CC[C@]43C)[C@@H]12 | > 2000 nM | 430 nM | –
20 | C=C(C)[C@@H]1CC[C@]2(C(=O)N3CCN(C(=O)/C(=C/c4ccc5c(c4)OCO5)CC)CC3)CC[C@]3(C)[C@H](CC[C@@H]4[C@@]5(C)CC[C@H](OC(=O)CC(C)(C)C(=O)O)C(C)(C)[C@@H]5CC[C@]43C)[C@@H]12 | > 2000 nM | 130 nM | 129 nM
21 | C=C(C)[C@@H]1CC[C@]2(C(=O)N3CCN(c4cc(NCc5ccccc5)ncn4)CC3)CC[C@]3(C)[C@H](CC[C@@H]4[C@@]5(C)CC[C@H](OC(=O)CC(C)(C)C(=O)O)C(C)(C)[C@@H]5CC[C@]43C)[C@@H]12 | > 2000 nM | 37 nM | –
22 | C=C(C)[C@@H]1CC[C@]2(C(=O)N3CCN(C(=O)/C=C/c4cn(C)c5ccccc45)CC3)CC[C@]3(C)[C@H](CC[C@@H]4[C@@]5(C)CC[C@H](OC(=O)CC(C)(C)C(=O)O)C(C)(C)[C@@H]5CC[C@]43C)[C@@H]12 | > 2000 nM | 140 nM | 141 nM
23 | C=C(C)[C@@H]1CC[C@]2(C(=O)N3CCN(C(=O)/C=C/c4cccc(OCOC)c4)CC3)CC[C@]3(C)[C@H](CC[C@@H]4[C@@]5(C)CC[C@H](OC(=O)CC(C)(C)C(=O)O)C(C)(C)[C@@H]5CC[C@]43C)[C@@H]12 | > 2000 nM | 90 nM | 89.1 nM
24 | C=C(C)[C@@H]1CC[C@]2(C(=O)N3CCN(C(=O)/C=C/c4ccc(OCOC)cc4)CC3)CC[C@]3(C)[C@H](CC[C@@H]4[C@@]5(C)CC[C@H](OC(=O)CC(C)(C)C(=O)O)C(C)(C)[C@@H]5CC[C@]43C)[C@@H]12 | > 2000 nM | 200 nM | 200 nM
25 | C=C(C)[C@@H]1CC[C@]2(C(=O)N3CCN(C(=O)/C=C/c4cccc(O)c4)CC3)CC[C@]3(C)[C@H](CC[C@@H]4[C@@]5(C)CC[C@H](OC(=O)CC(C)(C)C(=O)O)C(C)(C)[C@@H]5CC[C@]43C)[C@@H]12 | > 2000 nM | 53 nM | 52.5 nM
26 | C=C(C)[C@@H]1CC[C@]2(C(=O)N3CCN(C(=O)/C=C/c4c[nH]c5ccccc45)CC3)CC[C@]3(C)[C@H](CC[C@@H]4[C@@]5(C)CC[C@H](OC(=O)CC(C)(C)C(=O)O)C(C)(C)[C@@H]5CC[C@]43C)[C@@H]12 | > 2000 nM | 69 nM | 69.2 nM

Reference: ChEMBL document CHEMBL4732243, “Design, synthesis, and structure activity relationship analysis of new betulinic acid derivatives as potent HIV inhibitors” (Eur J Med Chem, 2021)
